Experimental data taken from ChEMBL document CHEMBL3763128, “Synthesis and antibacterial evaluation of novel 4″-glycyl linked quinolyl-azithromycins with potent activity against macrolide-resistant pathogens” (2016).
≈ marks a conversion by molar mass, not a printed value.

Experiments:
Assay type in all cases: functional
[1] = system: Streptococcus pyogenes; assay: Antibacterial activity against efflux mediated macrolide resistant Streptococcus pyogenes by agar microdilution method
Method in brief: (§1)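 Agar microdilution per NCCLS guidelines; MIC reported in μg/mL; differences treated as significant only when more than a factor of 2 (one dilution) apart.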

[2] = system: Haemophilus influenzae; assay: Antibacterial activity against Haemophilus influenzae by agar microdilution method
Method in brief: (§2)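 MIC by agar microdilution following NCCLS guidelines. Values in μg/mL. Only differences of more than one twofold dilution were treated as significant. Ery-S denotes erythromycin-susceptible strains.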

[3] = system: Moraxella catarrhalis; assay: Antibacterial activity against Moraxella catarrhalis by agar microdilution method; method in brief: as §2
[4] = system: Staphylococcus aureus; assay: Antibacterial activity against erythromycin-susceptible Staphylococcus aureus by agar microdilution method; method in brief: as §2
[5] = system: Staphylococcus aureus; assay: Antibacterial activity against inducibly macrolide-lincosamide-streptogramin B resistant Staphylococcus aureus by agar microdilution method; method in brief: as §1
[6] = system: Staphylococcus aureus; assay: Antibacterial activity against constitutive macrolide-lincosamide-streptogramin B resistant Staphylococcus aureus by agar microdilution method; method in brief: as §1
[7] = system: Staphylococcus aureus; assay: Antibacterial activity against efflux mediated macrolide resistant Staphylococcus aureus by agar microdilution method; method in brief: as §1
[8] = system: Streptococcus pneumoniae; assay: Antibacterial activity against erythromycin-susceptible Streptococcus pneumoniae by agar microdilution method; method in brief: as §2
[9] = system: Streptococcus pneumoniae; assay: Antibacterial activity against constitutive macrolide-lincosamide-streptogramin B resistant Streptococcus pneumoniae by agar microdilution method; method in brief: as §1
[10] = system: Streptococcus pneumoniae; assay: Antibacterial activity against efflux mediated macrolide resistant Streptococcus pneumoniae by agar microdilution method; method in brief: as §1
[11] = system: Streptococcus pyogenes; assay: Antibacterial activity against erythromycin-susceptible Streptococcus pyogenes by agar microdilution method; method in brief: as §2
[12] = system: Streptococcus pyogenes; assay: Antibacterial activity against inducibly macrolide-lincosamide-streptogramin B resistant Streptococcus pyogenes by agar microdilution method; method in brief: as §1
[13] = system: Streptococcus pyogenes; assay: Antibacterial activity against constitutive macrolide-lincosamide-streptogramin B resistant Streptococcus pyogenes by agar microdilution method; method in brief: as §1

## CCC1OC(=O)[C@H](C)[C@@H](O[C@H]2C[C@@](C)(OC)[C@@H](OC(=O)CNCCCNCCOCCOCCNc3cc4c(cc3F)c(=O)c(C(=O)O)cn4C3CC3)[C@H](C)O2)C(C)[C@@H](O[C@@H]2O[C@H](C)C[C@H](N(C)C)[C@H]2O)[C@](C)(O)C[C@@H](C)CN(C)[C@H](C)[C@@H](O)[C@]1(C)O (single isomer, unassigned)
[1]
  MIC: 1 µg/mL (≈ 0.807 µM)
[2]
  MIC: 4 µg/mL (≈ 3.23 µM)
[3]
  MIC: 2 µg/mL (≈ 1.61 µM)
[4]
  MIC: ≤ 0.125 µg/mL
[5]
  MIC: 4 µg/mL (≈ 3.23 µM)
[6]
  MIC: > 64 µg/mL
[7]
  MIC: 2 µg/mL (≈ 1.61 µM)
[8]
  MIC: ≤ 0.125 µg/mL
[9]
  MIC: 2 µg/mL (≈ 1.61 µM)
[10]
  MIC: 1 µg/mL (≈ 0.807 µM)
[11]
  MIC: ≤ 0.125 µg/mL
[12]
  MIC: 0.5 µg/mL (≈ 0.403 µM)
[13]
  MIC: 4 µg/mL (≈ 3.23 µM)

## CCC1OC(=O)[C@H](C)[C@@H](O[C@H]2C[C@@](C)(OC)[C@@H](OC(=O)CNCCCNCCOCCNc3cc4c(=O)c(C(=O)O)cn(C5CC5)c4cc3Cl)[C@H](C)O2)C(C)[C@@H](O[C@@H]2O[C@H](C)C[C@H](N(C)C)[C@H]2O)[C@](C)(O)C[C@@H](C)CN(C)[C@H](C)[C@@H](O)[C@]1(C)O (single isomer, unassigned)
[1]
  MIC: 0.5 µg/mL (≈ 0.413 µM)
[2]
  MIC: 2 µg/mL (≈ 1.65 µM)
[3]
  MIC: 0.25 µg/mL (≈ 0.206 µM)
[4]
  MIC: ≤ 0.125 µg/mL
[5]
  MIC: 0.5 µg/mL (≈ 0.413 µM)
[6]
  MIC: > 64 µg/mL
[7]
  MIC: 0.5 µg/mL (≈ 0.413 µM)
[8]
  MIC: ≤ 0.125 µg/mL
[9]
  MIC: 0.25 µg/mL (≈ 0.206 µM)
[10]
  MIC: 0.25 µg/mL (≈ 0.206 µM)
[11]
  MIC: ≤ 0.125 µg/mL
[12]
  MIC: 0.25 µg/mL (≈ 0.206 µM)
[13]
  MIC: 1 µg/mL (≈ 0.825 µM)

## CCC1OC(=O)[C@H](C)[C@@H](O[C@H]2C[C@@](C)(OC)[C@@H](OC(=O)CNC(=O)CCNCCOCCNc3cc4c(=O)c(C(=O)O)cn(C5CC5)c4cc3Cl)[C@H](C)O2)C(C)[C@@H](O[C@@H]2O[C@H](C)C[C@H](N(C)C)[C@H]2O)[C@](C)(O)C[C@@H](C)CN(C)[C@H](C)[C@@H](O)[C@]1(C)O (single isomer, unassigned)
[1]
  MIC: 1 µg/mL (≈ 0.816 µM)
[2]
  MIC: 2 µg/mL (≈ 1.63 µM)
[3]
  MIC: 0.5 µg/mL (≈ 0.408 µM)
[4]
  MIC: ≤ 0.125 µg/mL
[5]
  MIC: 2 µg/mL (≈ 1.63 µM)
[6]
  MIC: > 64 µg/mL
[7]
  MIC: 1 µg/mL (≈ 0.816 µM)
[8]
  MIC: ≤ 0.125 µg/mL
[9]
  MIC: 1 µg/mL (≈ 0.816 µM)
[10]
  MIC: 0.5 µg/mL (≈ 0.408 µM)
[11]
  MIC: ≤ 0.125 µg/mL
[12]
  MIC: 0.5 µg/mL (≈ 0.408 µM)
[13]
  MIC: 2 µg/mL (≈ 1.63 µM)

## CCC1OC(=O)[C@H](C)[C@@H](O[C@H]2C[C@@](C)(OC)[C@@H](OC(=O)CNC(=O)CCNCCOCCOCCNc3cc4c(cc3F)c(=O)c(C(=O)O)cn4C3CC3)[C@H](C)O2)C(C)[C@@H](O[C@@H]2O[C@H](C)C[C@H](N(C)C)[C@H]2O)[C@](C)(O)C[C@@H](C)CN(C)[C@H](C)[C@@H](O)[C@]1(C)O (single isomer, unassigned)
[1]
  MIC: 16 µg/mL (≈ 12.8 µM)
[2]
  MIC: 8 µg/mL (≈ 6.38 µM)
[3]
  MIC: 2 µg/mL (≈ 1.6 µM)
[4]
  MIC: 0.5 µg/mL (≈ 0.399 µM)
[5]
  MIC: 32 µg/mL (≈ 25.5 µM)
[6]
  MIC: > 64 µg/mL
[7]
  MIC: 16 µg/mL (≈ 12.8 µM)
[8]
  MIC: ≤ 0.125 µg/mL
[9]
  MIC: 8 µg/mL (≈ 6.38 µM)
[10]
  MIC: 4 µg/mL (≈ 3.19 µM)
[11]
  MIC: ≤ 0.125 µg/mL
[12]
  MIC: 4 µg/mL (≈ 3.19 µM)
[13]
  MIC: 32 µg/mL (≈ 25.5 µM)

## CCC1OC(=O)[C@H](C)[C@@H](O[C@H]2C[C@@](C)(OC)[C@@H](OC(=O)CNCCCNCCOCCNc3cc4c(cc3F)c(=O)c(C(=O)O)cn4C3CC3)[C@H](C)O2)C(C)[C@@H](O[C@@H]2O[C@H](C)C[C@H](N(C)C)[C@H]2O)[C@](C)(O)C[C@@H](C)CN(C)[C@H](C)[C@@H](O)[C@]1(C)O (single isomer, unassigned)
[1]
  MIC: 2 µg/mL (≈ 1.67 µM)
[2]
  MIC: 2 µg/mL (≈ 1.67 µM)
[3]
  MIC: 1 µg/mL (≈ 0.836 µM)
[4]
  MIC: 0.25 µg/mL (≈ 0.209 µM)
[5]
  MIC: 2 µg/mL (≈ 1.67 µM)
[6]
  MIC: > 64 µg/mL
[7]
  MIC: 1 µg/mL (≈ 0.836 µM)
[8]
  MIC: ≤ 0.125 µg/mL
[9]
  MIC: 2 µg/mL (≈ 1.67 µM)
[10]
  MIC: 0.25 µg/mL (≈ 0.209 µM)
[11]
  MIC: ≤ 0.125 µg/mL
[12]
  MIC: 0.5 µg/mL (≈ 0.418 µM)
[13]
  MIC: 4 µg/mL (≈ 3.35 µM)

## CCC1OC(=O)[C@H](C)[C@@H](O[C@H]2C[C@@](C)(OC)[C@@H](OC(=O)CNC(=O)CCNCCOCCNc3cc4c(cc3F)c(=O)c(C(=O)O)cn4C3CC3)[C@H](C)O2)C(C)[C@@H](O[C@@H]2O[C@H](C)C[C@H](N(C)C)[C@H]2O)[C@](C)(O)C[C@@H](C)CN(C)[C@H](C)[C@@H](O)[C@]1(C)O (single isomer, unassigned)
[1]
  MIC: 8 µg/mL (≈ 6.61 µM)
[2]
  MIC: 4 µg/mL (≈ 3.31 µM)
[3]
  MIC: 1 µg/mL (≈ 0.827 µM)
[4]
  MIC: 0.25 µg/mL (≈ 0.207 µM)
[5]
  MIC: 4 µg/mL (≈ 3.31 µM)
[6]
  MIC: > 64 µg/mL
[7]
  MIC: 4 µg/mL (≈ 3.31 µM)
[8]
  MIC: ≤ 0.125 µg/mL
[9]
  MIC: 8 µg/mL (≈ 6.61 µM)
[10]
  MIC: 4 µg/mL (≈ 3.31 µM)
[11]
  MIC: ≤ 0.125 µg/mL
[12]
  MIC: 4 µg/mL (≈ 3.31 µM)
[13]
  MIC: 16 µg/mL (≈ 13.2 µM)

## CC[C@H]1OC(=O)[C@@H](C)[C@H](O[C@@H]2C[C@](C)(OC)[C@H](OC(=O)CNC(=O)CCNCCOCCOCCNc3cc4c(=O)c(C(=O)O)cn(C5CC5)c4cc3Cl)[C@@H](C)O2)[C@H](C)[C@H](O[C@H]2O[C@@H](C)C[C@@H](N(C)C)[C@@H]2O)[C@@](C)(O)C[C@H](C)CN(C)[C@@H](C)[C@H](O)[C@@]1(C)O (stereo in doubt)
[1]
  MIC: 2 µg/mL (≈ 1.57 µM)
[2]
  MIC: 4 µg/mL (≈ 3.15 µM)
[3]
  MIC: 1 µg/mL (≈ 0.787 µM)
[4]
  MIC: ≤ 0.125 µg/mL
[5]
  MIC: 4 µg/mL (≈ 3.15 µM)
[6]
  MIC: > 64 µg/mL
[7]
  MIC: 0.5 µg/mL (≈ 0.394 µM)
[8]
  MIC: ≤ 0.125 µg/mL
[9]
  MIC: 4 µg/mL (≈ 3.15 µM)
[10]
  MIC: 1 µg/mL (≈ 0.787 µM)
[11]
  MIC: ≤ 0.125 µg/mL
[12]
  MIC: 1 µg/mL (≈ 0.787 µM)
[13]
  MIC: 8 µg/mL (≈ 6.3 µM)

## CC[C@H]1OC(=O)[C@@H](C)[C@H](O[C@@H]2C[C@](C)(OC)[C@H](OC(=O)CNCCCNCCOCCOCCNc3cc4c(=O)c(C(=O)O)cn(C5CC5)c4cc3Cl)[C@@H](C)O2)[C@H](C)[C@H](O[C@H]2O[C@@H](C)C[C@@H](N(C)C)[C@@H]2O)[C@@](C)(O)C[C@H](C)CN(C)[C@@H](C)[C@H](O)[C@@]1(C)O (stereo in doubt)
[1]
  MIC: 1 µg/mL (≈ 0.796 µM)
[2]
  MIC: 2 µg/mL (≈ 1.59 µM)
[3]
  MIC: 0.5 µg/mL (≈ 0.398 µM)
[4]
  MIC: ≤ 0.125 µg/mL
[5]
  MIC: 1 µg/mL (≈ 0.796 µM)
[6]
  MIC: > 64 µg/mL
[7]
  MIC: 1 µg/mL (≈ 0.796 µM)
[8]
  MIC: ≤ 0.125 µg/mL
[9]
  MIC: 1 µg/mL (≈ 0.796 µM)
[10]
  MIC: 0.5 µg/mL (≈ 0.398 µM)
[11]
  MIC: ≤ 0.125 µg/mL
[12]
  MIC: 0.25 µg/mL (≈ 0.199 µM)
[13]
  MIC: 2 µg/mL (≈ 1.59 µM)

## CC[C@H]1OC(=O)[C@@H](C)[C@H](O[C@@H]2C[C@](C)(OC)[C@H](OC(=O)CNC(=O)CCNCCNc3cc4c(=O)c(C(=O)O)cn(C5CC5)c4cc3Cl)[C@@H](C)O2)[C@H](C)[C@H](O[C@H]2O[C@@H](C)C[C@@H](N(C)C)[C@@H]2O)[C@@](C)(O)C[C@H](C)CN(C)[C@@H](C)[C@H](O)[C@@]1(C)O (stereo in doubt)
[1]
  MIC: 0.25 µg/mL (≈ 0.212 µM)
[2]
  MIC: 0.5 µg/mL (≈ 0.423 µM)
[3]
  MIC: 0.125 µg/mL (≈ 0.106 µM)
[4]
  MIC: ≤ 0.125 µg/mL
[5]
  MIC: 1 µg/mL (≈ 0.846 µM)
[6]
  MIC: > 64 µg/mL
[7]
  MIC: 0.5 µg/mL (≈ 0.423 µM)
[8]
  MIC: ≤ 0.125 µg/mL
[9]
  MIC: 0.5 µg/mL (≈ 0.423 µM)
[10]
  MIC: 0.25 µg/mL (≈ 0.212 µM)
[11]
  MIC: ≤ 0.125 µg/mL
[12]
  MIC: 0.25 µg/mL (≈ 0.212 µM)
[13]
  MIC: 0.5 µg/mL (≈ 0.423 µM)
